In ChEMBL document CHEMBL3351764, “Design, synthesis and biological activity of flavonoid derivatives as selective agonists for neuromedin U 2 receptor” (Bioorg Med Chem, 2014):
The source made the active and inactive calls. No cut-off for these calls is given here.

Assays:
Neuromedin-U receptor 2 = Neuromedin-U receptor 2 (Homo sapiens, UniProt Q9GZQ4); experiment: Agonist activity at human NMU2R transfected in HEK293 cells after 7 hrs by luciferase reporter gene assay; type: cell-based
Summary of the method: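 HEK-293 cells were stably co-transfected with a reporter gene construct and human NMU2R cDNA in pcDNA3.1(+), maintained under G418 selection at 37 °C in 5% CO2, then seeded and incubated overnight. Compounds were added at various concentrations for 7 h at 37 °C, followed by Bright-Glo luciferase read-out. Forskolin and NMU served as positive controls. EC50 was fitted by four-parameter logistic regression; means ± SEM of three independent experiments.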

[1] = molecular target: Adrenocorticotropic hormone receptor (Homo sapiens) (UniProt Q01718); experiment: Agonist activity at human MC2 receptor at 100 uM to 5 mM
Chain of Adrenocorticotropic hormone receptor (Homo sapiens) (Q01718 whole entry): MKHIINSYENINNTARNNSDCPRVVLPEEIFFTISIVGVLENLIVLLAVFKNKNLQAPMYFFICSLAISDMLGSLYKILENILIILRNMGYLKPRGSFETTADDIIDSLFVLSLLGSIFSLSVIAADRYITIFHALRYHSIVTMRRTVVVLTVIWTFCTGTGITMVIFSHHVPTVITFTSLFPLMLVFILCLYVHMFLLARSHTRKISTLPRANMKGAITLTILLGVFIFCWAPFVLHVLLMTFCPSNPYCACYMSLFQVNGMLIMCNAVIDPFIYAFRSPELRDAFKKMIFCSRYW

[2] = molecular target: Melanocortin receptor 3 (Homo sapiens) (UniProt P41968); experiment: Agonist activity at human MC3 receptor at 100 uM to 5 mM
Chain of Melanocortin receptor 3 (Homo sapiens) (P41968 whole entry): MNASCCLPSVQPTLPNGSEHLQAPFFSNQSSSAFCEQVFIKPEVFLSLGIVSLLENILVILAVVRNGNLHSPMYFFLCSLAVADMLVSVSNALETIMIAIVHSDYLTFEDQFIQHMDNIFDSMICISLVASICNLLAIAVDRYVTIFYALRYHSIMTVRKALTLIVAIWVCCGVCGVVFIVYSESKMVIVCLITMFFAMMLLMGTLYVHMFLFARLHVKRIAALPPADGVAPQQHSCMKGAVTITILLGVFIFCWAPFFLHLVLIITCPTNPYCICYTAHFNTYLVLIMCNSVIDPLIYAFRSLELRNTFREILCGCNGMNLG

[3] = molecular target: Melanocortin receptor 3 (Mus musculus) (UniProt P33033); experiment: Agonist activity at mouse MC3 receptor at 100 uM to 5 mM
Chain of Melanocortin receptor 3 (Mus musculus) (P33033 whole entry): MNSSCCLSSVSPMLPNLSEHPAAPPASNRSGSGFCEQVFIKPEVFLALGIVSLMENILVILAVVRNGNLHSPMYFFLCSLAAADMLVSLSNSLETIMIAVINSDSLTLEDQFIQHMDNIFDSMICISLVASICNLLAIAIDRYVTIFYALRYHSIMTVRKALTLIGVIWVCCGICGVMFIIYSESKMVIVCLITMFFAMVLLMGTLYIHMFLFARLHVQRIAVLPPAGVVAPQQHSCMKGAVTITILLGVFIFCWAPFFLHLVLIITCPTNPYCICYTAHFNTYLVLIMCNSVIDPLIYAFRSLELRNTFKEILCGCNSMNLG

[4] = molecular target: Melanocortin receptor 4 (Mus musculus) (UniProt P56450); experiment: Agonist activity at mouse MC4 receptor at 100 uM to 5 mM
Chain of Melanocortin receptor 4 (Mus musculus) (P56450 whole entry): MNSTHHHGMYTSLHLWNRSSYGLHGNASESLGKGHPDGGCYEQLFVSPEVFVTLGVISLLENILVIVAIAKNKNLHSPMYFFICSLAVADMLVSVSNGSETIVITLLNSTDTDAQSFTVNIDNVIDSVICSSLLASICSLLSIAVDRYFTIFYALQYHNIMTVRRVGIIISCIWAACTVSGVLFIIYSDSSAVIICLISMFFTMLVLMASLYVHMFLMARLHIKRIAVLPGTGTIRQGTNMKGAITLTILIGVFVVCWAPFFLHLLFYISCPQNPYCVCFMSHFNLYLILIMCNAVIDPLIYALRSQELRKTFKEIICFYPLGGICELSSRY

[5] = molecular target: Melanocortin receptor 5 (Mus musculus) (UniProt P41149); experiment: Agonist activity at mouse MC5 receptor at 100 uM to 5 mM
Chain of Melanocortin receptor 5 (Mus musculus) (P41149 whole entry): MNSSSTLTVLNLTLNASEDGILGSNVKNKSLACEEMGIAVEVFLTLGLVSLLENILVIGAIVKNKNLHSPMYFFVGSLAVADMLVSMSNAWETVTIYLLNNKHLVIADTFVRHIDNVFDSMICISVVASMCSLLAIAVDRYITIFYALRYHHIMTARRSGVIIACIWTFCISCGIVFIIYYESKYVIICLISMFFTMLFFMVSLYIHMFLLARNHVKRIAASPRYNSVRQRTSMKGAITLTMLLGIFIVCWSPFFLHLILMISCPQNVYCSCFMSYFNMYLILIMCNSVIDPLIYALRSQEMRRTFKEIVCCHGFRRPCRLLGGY

[6] = molecular target: T1, Neuromedin-U receptor 1 (Homo sapiens) (UniProt Q9HB89); experiment: Agonist activity at human NMU1 receptor at 100 uM to 5 mM
T1 sequence (whole entry): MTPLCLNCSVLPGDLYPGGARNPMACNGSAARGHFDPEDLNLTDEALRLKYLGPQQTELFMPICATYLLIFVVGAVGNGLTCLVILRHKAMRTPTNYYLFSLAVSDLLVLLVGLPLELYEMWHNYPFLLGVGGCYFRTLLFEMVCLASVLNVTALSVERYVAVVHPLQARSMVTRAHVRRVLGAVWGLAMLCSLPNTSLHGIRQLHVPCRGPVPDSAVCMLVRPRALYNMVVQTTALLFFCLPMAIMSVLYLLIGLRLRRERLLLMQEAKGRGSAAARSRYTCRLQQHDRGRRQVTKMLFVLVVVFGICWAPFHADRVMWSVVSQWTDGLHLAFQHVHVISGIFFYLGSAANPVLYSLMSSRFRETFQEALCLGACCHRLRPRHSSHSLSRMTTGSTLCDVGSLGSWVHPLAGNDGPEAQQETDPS

[7] = molecular target: D(1A) dopamine receptor (Homo sapiens) (UniProt P21728); experiment: Agonist activity at human D1 receptor at 100 uM to 5 mM
Chain of D(1A) dopamine receptor (Homo sapiens) (P21728 whole entry): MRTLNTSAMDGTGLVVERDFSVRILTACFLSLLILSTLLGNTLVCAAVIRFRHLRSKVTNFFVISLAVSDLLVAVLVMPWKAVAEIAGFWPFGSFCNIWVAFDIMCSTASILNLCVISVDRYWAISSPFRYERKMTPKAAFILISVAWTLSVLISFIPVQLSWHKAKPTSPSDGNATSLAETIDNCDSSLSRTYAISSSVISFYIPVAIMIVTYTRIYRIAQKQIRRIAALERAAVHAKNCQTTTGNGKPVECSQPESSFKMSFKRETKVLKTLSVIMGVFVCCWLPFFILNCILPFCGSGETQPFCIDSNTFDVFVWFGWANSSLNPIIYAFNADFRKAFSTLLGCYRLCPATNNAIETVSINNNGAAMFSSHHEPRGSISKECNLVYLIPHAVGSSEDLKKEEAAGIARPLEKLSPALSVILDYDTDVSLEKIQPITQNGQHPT

[8] = molecular target: D(1B) dopamine receptor (Homo sapiens) (UniProt P21918); experiment: Agonist activity at human D5 receptor at 100 uM to 5 mM
Chain of D(1B) dopamine receptor (Homo sapiens) (P21918 whole entry): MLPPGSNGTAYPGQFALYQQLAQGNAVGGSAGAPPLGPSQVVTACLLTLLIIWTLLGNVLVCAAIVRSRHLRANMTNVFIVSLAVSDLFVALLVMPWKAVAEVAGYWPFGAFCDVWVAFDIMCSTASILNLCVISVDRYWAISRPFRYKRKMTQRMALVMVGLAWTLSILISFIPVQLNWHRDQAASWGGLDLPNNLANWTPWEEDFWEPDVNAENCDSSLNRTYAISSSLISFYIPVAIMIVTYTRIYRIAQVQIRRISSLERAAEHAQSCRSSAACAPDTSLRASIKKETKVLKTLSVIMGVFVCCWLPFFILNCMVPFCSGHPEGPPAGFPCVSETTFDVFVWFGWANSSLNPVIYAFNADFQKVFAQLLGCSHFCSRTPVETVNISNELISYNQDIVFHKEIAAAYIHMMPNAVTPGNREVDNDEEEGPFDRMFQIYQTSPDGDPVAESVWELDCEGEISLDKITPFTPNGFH

[9] = molecular target: T2, Adenosine receptor A1 (Homo sapiens) (UniProt P30542); experiment: Agonist activity at human A1 receptor at 100 uM to 5 mM
T2 sequence (whole entry): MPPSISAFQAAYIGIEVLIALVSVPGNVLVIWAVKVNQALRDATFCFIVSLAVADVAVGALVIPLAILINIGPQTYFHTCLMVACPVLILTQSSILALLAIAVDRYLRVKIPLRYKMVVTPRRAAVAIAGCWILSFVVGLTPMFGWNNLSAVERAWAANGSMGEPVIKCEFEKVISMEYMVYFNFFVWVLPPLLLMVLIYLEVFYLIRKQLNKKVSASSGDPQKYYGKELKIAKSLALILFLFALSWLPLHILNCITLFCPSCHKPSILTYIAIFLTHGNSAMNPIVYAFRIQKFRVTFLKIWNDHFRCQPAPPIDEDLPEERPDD

[10] = molecular target: Adenosine receptor A2a (Homo sapiens) (UniProt P29274); experiment: Agonist activity at human A2a receptor at 100 uM to 5 mM
Chain of Adenosine receptor A2a (Homo sapiens) (P29274 whole entry): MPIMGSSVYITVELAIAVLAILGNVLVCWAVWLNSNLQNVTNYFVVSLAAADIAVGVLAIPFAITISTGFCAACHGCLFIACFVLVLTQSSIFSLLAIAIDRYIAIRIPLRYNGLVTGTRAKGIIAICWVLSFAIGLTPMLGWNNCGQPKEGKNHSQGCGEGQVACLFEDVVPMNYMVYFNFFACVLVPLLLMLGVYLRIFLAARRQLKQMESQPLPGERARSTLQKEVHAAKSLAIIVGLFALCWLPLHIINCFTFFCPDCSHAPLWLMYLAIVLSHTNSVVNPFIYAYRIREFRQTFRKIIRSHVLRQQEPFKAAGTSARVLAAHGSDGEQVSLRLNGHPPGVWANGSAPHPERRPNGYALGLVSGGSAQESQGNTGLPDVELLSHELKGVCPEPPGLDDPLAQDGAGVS

[11] = molecular target: T3, Adenosine receptor A3 (Homo sapiens) (UniProt P0DMS8); experiment: Agonist activity at human A3 receptor at 100 uM to 5 mM
T3 sequence (whole entry): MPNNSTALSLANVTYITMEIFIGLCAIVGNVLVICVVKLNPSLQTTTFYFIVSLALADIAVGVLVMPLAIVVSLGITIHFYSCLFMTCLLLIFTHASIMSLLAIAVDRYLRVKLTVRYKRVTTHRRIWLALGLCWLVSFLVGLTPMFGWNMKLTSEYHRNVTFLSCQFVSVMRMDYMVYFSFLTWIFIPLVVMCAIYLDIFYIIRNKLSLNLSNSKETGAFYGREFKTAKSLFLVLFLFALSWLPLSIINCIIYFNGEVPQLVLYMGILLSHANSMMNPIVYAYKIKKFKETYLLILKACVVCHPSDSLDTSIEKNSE

[12] = molecular target: T4, C5a anaphylatoxin chemotactic receptor 1 (Homo sapiens) (UniProt P21730); experiment: Agonist activity at human C5a receptor at 100 uM to 5 mM
T4 sequence (whole entry): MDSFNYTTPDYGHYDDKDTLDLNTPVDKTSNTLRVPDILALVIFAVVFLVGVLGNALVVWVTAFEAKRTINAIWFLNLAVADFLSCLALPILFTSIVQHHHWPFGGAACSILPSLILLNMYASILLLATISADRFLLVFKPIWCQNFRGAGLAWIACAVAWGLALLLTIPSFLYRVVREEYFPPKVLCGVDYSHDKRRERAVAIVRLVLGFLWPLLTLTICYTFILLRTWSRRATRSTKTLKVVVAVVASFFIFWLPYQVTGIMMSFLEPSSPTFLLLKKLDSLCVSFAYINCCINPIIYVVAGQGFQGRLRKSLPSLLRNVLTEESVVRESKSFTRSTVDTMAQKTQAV

[13] = molecular target: T5, Neuropeptide Y receptor type 5 (Homo sapiens) (UniProt Q15761); experiment: Agonist activity at human NPY5 receptor at 100 uM to 5 mM
T5 sequence (whole entry): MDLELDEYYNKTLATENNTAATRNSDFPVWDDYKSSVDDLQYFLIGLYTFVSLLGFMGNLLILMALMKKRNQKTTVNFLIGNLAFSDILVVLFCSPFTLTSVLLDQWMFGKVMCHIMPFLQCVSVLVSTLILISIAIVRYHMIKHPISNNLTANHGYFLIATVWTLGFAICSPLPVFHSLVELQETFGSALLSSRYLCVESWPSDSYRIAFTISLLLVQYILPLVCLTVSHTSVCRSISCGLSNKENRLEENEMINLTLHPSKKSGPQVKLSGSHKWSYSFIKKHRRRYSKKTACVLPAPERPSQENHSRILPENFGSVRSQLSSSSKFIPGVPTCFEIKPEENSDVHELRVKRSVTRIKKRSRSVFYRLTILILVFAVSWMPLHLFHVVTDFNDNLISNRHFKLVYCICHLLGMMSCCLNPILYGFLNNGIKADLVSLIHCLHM

[14] = molecular target: Glucagon receptor (Homo sapiens) (UniProt P47871); experiment: Agonist activity at human Glu receptor at 100 uM to 5 mM
Chain of Glucagon receptor (Homo sapiens) (P47871 whole entry): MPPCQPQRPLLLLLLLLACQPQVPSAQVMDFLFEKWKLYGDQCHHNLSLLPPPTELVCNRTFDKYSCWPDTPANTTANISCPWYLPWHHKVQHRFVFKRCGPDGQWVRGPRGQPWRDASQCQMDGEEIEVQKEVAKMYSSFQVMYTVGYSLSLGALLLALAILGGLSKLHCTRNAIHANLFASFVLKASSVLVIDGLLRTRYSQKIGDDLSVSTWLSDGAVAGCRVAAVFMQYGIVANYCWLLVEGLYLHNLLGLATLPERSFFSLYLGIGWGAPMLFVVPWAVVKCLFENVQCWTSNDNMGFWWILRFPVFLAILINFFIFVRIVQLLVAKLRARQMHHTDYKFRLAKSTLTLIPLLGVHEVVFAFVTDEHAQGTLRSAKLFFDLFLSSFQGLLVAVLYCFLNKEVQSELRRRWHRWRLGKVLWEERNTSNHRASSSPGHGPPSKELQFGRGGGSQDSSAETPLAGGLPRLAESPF

Chain of Neuromedin-U receptor 2 (Q9GZQ4 whole entry): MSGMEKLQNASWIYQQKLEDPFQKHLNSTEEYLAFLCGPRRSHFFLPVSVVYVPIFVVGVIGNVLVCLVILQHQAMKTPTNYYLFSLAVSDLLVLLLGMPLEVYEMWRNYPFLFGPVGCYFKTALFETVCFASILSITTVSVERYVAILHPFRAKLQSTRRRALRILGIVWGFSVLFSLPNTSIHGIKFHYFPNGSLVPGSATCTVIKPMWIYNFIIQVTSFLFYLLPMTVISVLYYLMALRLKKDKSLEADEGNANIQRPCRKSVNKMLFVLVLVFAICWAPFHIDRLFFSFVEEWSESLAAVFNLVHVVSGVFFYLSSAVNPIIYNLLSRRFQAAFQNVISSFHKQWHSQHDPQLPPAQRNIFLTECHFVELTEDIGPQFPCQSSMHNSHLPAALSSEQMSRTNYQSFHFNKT

Compound	EC50 (Neuromedin-U receptor 2; hek293)	Activity [1]	Activity [2]	Activity [3]	Activity [4]	Activity [5]	Activity [6]	Activity [7]	Activity [8]	Activity [9]	Activity [10]	Activity [11]	Activity [13]	Activity [14]	EC50 (Neuromedin-U receptor 2; read-out: EC50)	Activity [12]
CN(C)c1ccc(C2C=Cc3ccccc3O2)cc1 (racemic)	Not Active	inactive	inactive	inactive	inactive	inactive	inactive	inactive	inactive	inactive	inactive	inactive	inactive	inactive		inactive
O=c1cc(-c2ccc(O)cc2)oc2ccccc12	Not Active	inactive	inactive	inactive	inactive	inactive	inactive	inactive	inactive	inactive	inactive	inactive	inactive	inactive		inactive
O=c1c(O)c(-c2ccc(Cl)cc2Cl)oc2ccccc12	Not Active	inactive	inactive	inactive	inactive	inactive	inactive	inactive	inactive	inactive	inactive	inactive	inactive	inactive		inactive
O=c1c(O)c(-c2c(F)ccc(F)c2Cl)oc2ccccc12	Not Active	inactive	inactive	inactive	inactive	inactive	inactive	inactive	inactive	inactive	inactive	inactive	inactive	inactive		inactive
COc1cc(-c2cc(=O)c3ccccc3o2)ccc1O	Not Active	inactive	inactive	inactive	inactive	inactive	inactive	inactive	inactive	inactive	inactive	inactive	inactive	inactive		inactive
O=c1c(O)c(-c2cccc(Cl)c2F)oc2ccccc12		inactive	inactive	inactive	inactive	inactive	inactive	inactive	inactive	inactive	inactive	inactive	inactive	inactive	31.1 µM	inactive
COc1cc(-c2oc3ccccc3c(=O)c2O)ccc1O	Not Active	inactive	inactive	inactive	inactive	inactive	inactive	inactive	inactive	inactive	inactive	inactive	inactive	inactive		inactive

The next lines start with results.

EC50 (Neuromedin-U receptor 2; hek293)	Activity [1]	Activity [2]	Activity [3]	Activity [4]	Activity [5]	Activity [6]	Activity [7]	Activity [8]	Activity [9]	Activity [10]	Activity [11]	Activity [13]	Activity [14]	EC50 (Neuromedin-U receptor 2; read-out: EC50)	Compound	Activity [12]
Not Active	inactive	inactive	inactive	inactive	inactive	inactive	inactive	inactive	inactive	inactive	inactive	inactive	inactive		O=c1c(O)c(-c2ccc(O)cc2)oc2ccccc12	inactive
Not Active	inactive	inactive	inactive	inactive	inactive	inactive	inactive	inactive	inactive	inactive	inactive	inactive	inactive		CCN(CC)c1ccc(-c2oc3ccccc3c(=O)c2O)cc1	inactive
Not Active	inactive	inactive	inactive	inactive	inactive	inactive	inactive	inactive	inactive	inactive	inactive	inactive	inactive		CCOC(=O)COc1c(-c2cc(Br)ccc2F)oc2ccccc2c1=O	inactive
